Article PMC3609949 (Journal of the American Chemical Society, 2013)
Where a SMILES comes first, the peptide text is derived from it. The star is where a group is joined. X1 = CC[C@@]1(OC(=O)CCCS*)C(=O)OCc2c1cc1n(c2=O)Cc2cc3ccccc3nc2-1

Assay: TEM imaging of self-assembled nanostructures in water
Format: physicochemical
Details: 50 μM in water, stained with 2% uranyl acetate
Method in brief: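 Negative-stain TEM using 2% aqueous uranyl acetate to enhance contrast. Most stained samples were imaged at 50 μM. Some other images were taken at 1 mM, and one panel is listed at both 50 μM and 100 μM. Filament widths are given as value ± spread.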

SMILES: CC[C@H](C)[C@H](NC(=O)[C@H](CCC(N)=O)NC(=O)[C@@H](NC(=O)CNC(=O)[C@H](CSSCCCC(=O)O[C@]1(CC)C(=O)OCc2c1cc1n(c2=O)Cc2cc3ccccc3nc2-1)NC(C)=O)C(C)C)C(=O)N[C@H](C(=O)N[C@@H](Cc1ccc(O)cc1)C(=O)N[C@@H](CCCCN)C(=O)N[C@@H](CCCCN)C(N)=O)C(C)C [mCPT-buSS-Tau] (Ac-C(X1)GVQIVYKK-NH2; N-terminus and C-terminus assumed)
- width of self-assembled filaments/nanotubes: 6.7 ± 1 nm
